Measurements of several laboratories.
Compare with care: the assays were run in different laboratories.
PIK3CG: Phosphatidylinositol 4,5-bisphosphate 3-kinase catalytic subunit gamma isoform (PIK3CG, Homo sapiens, UniProt P48736)
ADRA2B: Alpha-2B adrenergic receptor (ADRA2B, Homo sapiens, UniProt P18089)

CC(C)c1cccc(C(C)C)c1N=C1C(=O)Nc2ccccc21
IC50 (PIK3CG; enzyme activity; inhibitor; ADP detection): 12.6 nM

N#Cc1ccc2c(CN3CCOCC3)cc(-c3ccc([C@@H]4CCC(=O)N4)cc3)nc2c1
Kd (Advanced glycosylation end product-specific receptor (AGER, Homo sapiens, UniProt Q15109); binding; fluorescence): 1 nM

CC(C)c1cccc(C(C)C)c1N=C1C(=O)N(Cc2ccc(Br)cc2)c2ccccc21
IC50 (PIK3CG; enzyme activity; inhibitor; ADP detection): 4.06 nM

CC(C)C[C@H](NC(=O)[C@H](CC(C)C)NC(=O)[C@H](Cc1c[nH]c2ccccc12)NC(=O)[C@H](CCC(N)=O)NC(=O)[C@@H](NC(=O)[C@H](Cc1ccccc1)NC(=O)[C@H](CC(=O)O)NC(=O)[C@H](CCC(N)=O)NC(=O)[C@H](C)NC(=O)[C@H](C)NC(=O)[C@H](CCCNC(=N)N)NC(=O)[C@H](CCC(=O)O)NC(=O)[C@H](CC(=O)O)NC(=O)[C@H](CC(C)C)NC(=O)[C@H](Cc1ccc(O)cc1)NC(=O)[C@H](CCCCN)NC(=O)[C@H](CO)NC(=O)[C@H](Cc1ccc(O)cc1)NC(=O)[C@H](CC(=O)O)NC(=O)[C@H](CO)NC(=O)[C@@H](NC(=O)[C@H](Cc1ccccc1)NC(=O)[C@@H](NC(=O)CNC(=O)[C@H](CCC(N)=O)NC(=O)C(C)(C)NC(=O)[C@@H](N)Cc1c[nH]cn1)[C@@H](C)O)[C@@H](C)O)C(C)C)C(=O)N[C@@H](CC(=O)O)C(=O)NCC(=O)NCC(=O)N1CCC[C@H]1C(=O)N[C@@H](CO)C(=O)N[C@@H](CC(C)C)C(=O)N[C@@H](CCCNC(=N)N)C(=O)N[C@@H](Cc1c[nH]cn1)C(=O)N[C@@H](Cc1ccc(O)cc1)C(=O)N[C@@H](CC(C)C)C(=O)N[C@@H](CC(N)=O)C(=O)N[C@@H](CC(C)C)C(=O)N[C@H](C(=O)N[C@H](C(=O)N[C@@H](CCCNC(=N)N)C(=O)N[C@@H](CCC(N)=O)C(=O)N[C@@H](CCCNC(=N)N)C(=O)N[C@@H](Cc1ccc(O)cc1)C(N)=O)[C@@H](C)O)C(C)C
EC50 (Glucagon receptor (GCGR, Homo sapiens, UniProt P47871); reporter gene; agonist; luciferase): 0.12 nM

Cc1cc(Oc2ncccc2CN2CCN(c3ccccc3Br)CC2)ccc1-c1c(C)c(=O)[nH]c(=O)n1C
Ki (ADRA2B; ligand displacement; radioligand): 49.6 nM

COc1cc(N=C2C(=O)N(Cc3ccccc3)c3ccccc32)cc(OC)c1
IC50 (PIK3CG; enzyme activity; inhibitor; ADP detection): 1.94 nM

Cc1cc(Oc2ncccc2CN2CCN(c3ccccn3)CC2)ccc1-c1c(C)c(=O)[nH]c(=O)n1C
Ki (ADRA2B; ligand displacement; radioligand): 267 nM

NC(=O)C1=CN([C@@H]2O[C@H](COP(=O)(O)OP(=O)(O)OC[C@H]3O[C@@H](n4cnc5c(N)ncnc54)[C@H](OP(=O)(O)O)[C@@H]3O)[C@@H](O)[C@H]2O)C=CC1
Kd (MECR (Homo sapiens, UniProt Q9BV79); binding; ITC): 956 nM

COc1cc(-c2noc(C3CNc4cnn(C)c4C3)n2)cc(Cl)c1OC (stereo not shown)
Kd (FBXW7 (Homo sapiens, UniProt Q969H0); binding; SPR): > 87000 nM

Cc1cc(Oc2ncccc2CN2CCN(c3cccc(Cl)c3Cl)CC2)ccc1-c1c(C)c(=O)[nH]c(=O)n1C
Ki (ADRA2B; ligand displacement; radioligand): 113 nM

COc1ccc(-c2cc(=O)c3cccc(Nc4ncc5cc(C(=O)N(C)C)n(C6CCCC6)c5n4)c3o2)cc1
IC50 (PIK3CG; enzyme activity; inhibitor; radiometric): > 10000 nM

Cc1cc(Oc2ncccc2CN2CCN(C(c3ccccc3)c3ccccc3)CC2)ccc1-c1c(C)c(=O)[nH]c(=O)n1C
Ki (ADRA2B; ligand displacement; radioligand): 172 nM

Cc1cccc(N=C2C(=O)N(Cc3ccccc3)c3ccccc32)c1
IC50 (PIK3CG; enzyme activity; inhibitor; ADP detection): 0.45 nM
